Most compounds without a hit are left out; they make up all but 2.1% or so of the library.
CRFBP-R2 block – blocks CRF-induced signaling of the CRF-BP/CRF-R2 complex. HEK293 CRF-R2/CRF-BP, CRF-induced calcium fluorescence. inhibition, % at 11.8 µM. 0.59% of 350,000 active. AID 588475;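 active = inhibition of the ligand-induced calcium signal above about 50% at the single tested concentration, limit read from the data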
H9c2 protect – modulators protecting cardiomyocytes from myocardial damage | H9c2 cardiomyocytes, H2O2 injury protection, ATPLite, 2 h | protection from H2O2 cell death, % at 20 µM | 0.63% of 360,000 active | AID 588492;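 active = compounds giving at least 50% protection of heart cells from peroxide-induced death in the single-dose screen, raw or plate-pattern-corrected value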;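 note: 0% = DMSO wells with peroxide and 100% = DMSO wells without peroxide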
iPSC survival up – enhancers of human iPSC single-cell survival; hiPSC single-cell survival, ATPlite luminescence; 100% = ROCK inhibitor wells, 0% = DMSO; survival enhancement, % at 20 µM; 0.044% of 360,000 active; AID 602274; in the data active = survival enhancement above about 18%;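 note: cells exposed to compounds for 16 hours before the ATP read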
UCH37 DUB inh – inhibitors of human deubiquitinating enzyme UCH37; Q9Y5K5; purified proteasome/UCH37, Ub-AMC cleavage fluorescence; inhibition, % (concentration not given with the values); 0.33% of 330,000 active;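 active = mean inhibition over replicate wells above about 20%, limit read from the data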;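 note: 0% = compound-free wells with enzyme and 100% = wells lacking proteasome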
Target sequence (Q9Y5K5 whole entry, looked up): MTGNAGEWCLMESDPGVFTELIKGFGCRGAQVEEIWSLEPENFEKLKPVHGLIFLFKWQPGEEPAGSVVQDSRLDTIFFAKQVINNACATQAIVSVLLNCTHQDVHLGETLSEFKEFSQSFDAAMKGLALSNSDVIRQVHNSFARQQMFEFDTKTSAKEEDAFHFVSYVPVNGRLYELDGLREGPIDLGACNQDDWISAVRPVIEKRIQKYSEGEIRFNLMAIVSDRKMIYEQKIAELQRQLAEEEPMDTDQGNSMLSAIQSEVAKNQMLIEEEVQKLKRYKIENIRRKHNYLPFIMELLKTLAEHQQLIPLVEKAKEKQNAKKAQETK
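Material: human UCH37 enzyme supplied as purified proteasome complex / Amount: 0.15 nM proteasome as dispensed / Buffer or medium: pH 7.4 Tris-HCl (50 mM) with ovalbumin, ATP-MgCl2, DTT / Times: preincubation 30 min, reaction 25 min, room temperature / Technique: AMC fluorescence from Ub-AMC cleavage, excitation 355 nm, emission 460 nm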
CRFR2-BP ag – agonists of human CRF-binding protein/CRF-R2 receptor complex. HEK293 CRF-R2/CRF-BP, calcium dye fluorescence (FLIPR); percent of saturating CRF peptide response. activation, % at 13.2 µM. 0.46% of 350,000 active. AID 588473;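 active = activation of at least 50%, plus an integration ratio under a set limit after plate pattern correction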;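 note: plate controls were neutral control wells without compound for no effect and CRF at EC100 for full effect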
beta cell repl – inducers of beta-cell replication in MIN6 cells | AID 2380 | 0.29% of 330,000 active | proliferation, % at 10 µM | MIN6 cells proliferation, ATPlite luminescence, 48 h; cells starved in 0.2% serum; 100% = growth in 10% serum;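 active = compounds whose signal lies at least 3.5 SD above the mean of all wells on their plate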;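 note: 0% = DMSO-treated cells in low-serum medium and 100% = 10% serum control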
An asterisk follows results filed as active; . = not tested or not shown.

SMILES	CRFBP-R2 block	H9c2 protect	iPSC survival up	UCH37 DUB inh	CRFR2-BP ag	beta cell repl
COC(=O)c1ccc(CNC(=O)COC(=O)CC23CC4CC(CC(Br)(C4)C2)C3)cc1	51*	0	-2	6	1	0
COc1ccc(/C=C2/CCC(CN3CCOCC3)C2=O)cc1 (stereo not drawn)	57*	-20	-2	.	12	.
Cc1ccc(S(=O)(=O)c2nnn3c2nc(N2CCOCC2)c2ccccc23)cc1C	55*	12	0	-22	1	-3
CCC/C(=N\NC(=O)C1CC1)c1ccccc1	65*	-3	1	.	-2	1
Oc1ccc(/C=N/Nc2cc(N3CCOCC3)nc(N3CCOCC3)n2)cc1O	-13	53*	-1	.	-4	-3
CCOc1ccc(C=c2sc3nc(-c4ccco4)nn3c2=O)cc1OCC	.	.	.	7	.	.
O=CNc1cc(-c2ccsc2)cn2c(-c3ccccc3)cnc12	.	-15	-2	.	.	.
O=C1NC(=S)N/C1=C\c1ccccc1OCc1ccc(C(=O)O)cc1	-6	-1	0	5	1	-1
COc1ccc(NC(=O)C(OC(=O)c2ccc([N+](=O)[O-])o2)c2ccccc2)cc1Cl (stereo not drawn)	7	52*	-1	1	-1	0
O=C(Cc1ccccc1)NN=Cc1cc(Br)c(Br)o1	.	.	.	0	.	.
CCCSc1nc(C)c2cc(C)cc(C)c2n1	-13	-11	-2	-1	-1	-1
COc1ccc(Nc2nc(Nc3ccc(OC)cc3OC)nc(N3CCN(C)CC3)n2)c(OC)c1	4	64*	-3	0	-1	-5
CCCOC(=O)C(C)=NNC(=O)c1ccco1	.	.	.	1	.	.
CCCCn1c2nc3ccccc3nc2c2c(=O)n(CCC)cnc21	0	13	-2	-46	2	-1
Cc1ccc(C=NNC(=O)c2cccc3ccccc23)o1	.	.	.	-40	.	.
COc1ccc2cc(C(=O)NN=Cc3sc4ccccc4c3O)ccc2c1	.	.	.	2	.	.
NC(=O)NN=Cc1ccc(-c2cccc(C(F)(F)F)c2)o1	.	.	.	4	.	.
O=C(COc1cccc(Cl)c1)Nc1ccc(N2CCOCC2)cc1	80*	-11	0	-2	7	-1
S=C(Nc1ccc(N2CCOCC2)cc1)Nc1ccc2nc(-c3ccco3)c(-c3ccco3)nc2c1	-18	56*	1	5	23	-3
CC1CCN(c2nc3nonc3nc2N2CCC(C)CC2)CC1	22	-5	-2	4	-3	6
Cn1c(COc2ccccc2)nnc1SCC(=O)c1cccc([N+](=O)[O-])c1	59*	-1	1	3	1	-3
N#CCn1cc(C=NNC(=O)c2cc3c(ccc4ccccc43)o2)c2ccccc21	.	.	.	-99	.	.
COc1ccc(OC2C(=O)N(Cc3ccc(F)cc3)C2c2cc(OC)c(OC)c(OC)c2)cc1 (stereo not drawn)	123*	1	-1	4	-1	3
CC(=NNC(=O)Cn1c(-c2ccccn2)nc2ccccc21)c1cccc(O)c1	.	.	.	1	.	.
Fc1cccc(NC(=S)NCc2ccc(Cl)cc2)c1	54*	-6	0	2	-3	-5
SMILES	CRFBP-R2 block	H9c2 protect	iPSC survival up	UCH37 DUB inh	CRFR2-BP ag	beta cell repl
COC(=O)C(CC(=O)c1cccc(OC)c1)c1ccc(F)cc1 (stereo not drawn)	55*	6	0	-1	0	-2
N#CC1=C(N)N2C(=C(C#N)C1c1ccccc1)Sc1ccccc12 (stereo not drawn)	.	.	.	.	.	-1
CN1C(=O)N(C)C2(c3ccccc3)Nn3c(sc(=Cc4ccco4)c3=O)=NC12c1ccccc1 (stereo not drawn)	.	.	.	0	.	.
CCc1nnc(NS(=O)(=O)c2ccc(NC(=S)NC(=O)/C=C/c3ccccc3)cc2)s1	56*	-4	-2	6	-1	4
Cc1noc(-c2ccc(Cl)cc2)c1C(=O)ON=C(N)c1ccc(C(C)(C)C)cc1	.	.	.	1	.	.
C/C(=N\NC(=O)c1ccc(NS(=O)(=O)c2cccs2)cc1)c1ccccc1	58*	8	4	.	-1	-2
Nc1nc(-c2c[nH]c3ccccc23)cs1	-6	49*	-3	2	0	-4
CC(=NNC(=O)CNc1ccc(C)cc1)c1ccc(Br)s1	.	.	.	8	.	.
O=C(NN=Cc1ccc(O)c(O)c1)c1ccc(CSc2cccc3cccnc23)cc1	.	.	.	-17	.	.
CSCCC(NC(=O)c1ccco1)C(=O)N1CCCCCCC1 (stereo not drawn)	4	-3	0	2	-1	2
CCOC(=O)C(C)/C(C)=N/NC(=O)c1cc2ccccc2cc1O (stereo not drawn)	18	61*	0	.	3	0
COc1ccc(/C=N/NC(=O)CCOc2ccccc2C)cc1OC	-3	0	0	.	1	2
COc1ccccc1C(=O)NC(CCSC)C(=O)NC1CCCCCC1 (stereo not drawn)	101*	4	-1	-2	-1	5
Cc1ccccc1C(=O)/C(C#N)=N/Nc1c(C)n(C)n(-c2ccccc2)c1=O	-4	64*	1	10	0	.
CCC(C)NC(=O)c1ccc2nc(-c3ccc(OC)c(OC)c3)c(-c3ccc(OC)c(OC)c3)nc2c1 (stereo not drawn)	9	71*	0	-31	-2	-5
CC(=O)c1sc2nsc(SCCN3CCCCC3)c2c1N	-7	5	0	7	1	-1
Cc1cc(C(=O)NN=Cc2ccc(Cl)c([N+](=O)[O-])c2)c(C)n1-c1ccc(F)cc1	.	.	.	0	.	.
CCCSc1n[nH]c(NC(C)=O)n1	56*	-8	-1	4	-1	-2
CCCC(=O)Nc1ccc(-c2nc3cc(C)ccc3o2)cc1	-10	-13	-4	-38	0	-2
O=c1[nH]n2c(=O)c3c([nH]c2c1N=Nc1cccc(C(F)(F)F)c1)CCCC3	21	6	1	15	-2	-3
CCN1C(=O)[C@H]2[C@H]3[C@H](O)[C@H](O)CC(=NOC[C@@H](C)[C@H](OCc4ccccc4)C(C)C)[C@@H]3CC[C@H]2C1=O	.	.	.	3	.	.
O=C(Nc1cccc2c1C(=O)NC2=O)c1ccccc1[N+](=O)[O-]	9	-1	3	2	1	-2
CCN(CC(=O)Nc1c(F)cccc1F)C(=O)C1(c2ccccc2)CC1	3	3	0	4	-1	1
CC1(C)CC(=O)C2=C(C1)OC(N)=C(C#N)C2c1cc2c(cc1[N+](=O)[O-])OCO2 (stereo not drawn)	-40	-19	-1	-7	96*	.
O=C(CNC(=O)c1cccc(Br)c1)N/N=C/c1cc(Br)cc(Br)c1O	-1	59*	0	.	1	-6
CC(=O)c1c(C)[nH]c(C(=O)COc2ccc3ccc(=O)oc3c2)c1C	2	28	0	-94	2	-4
